The source made the active and inactive calls. The rule behind the calls is not given here.
Tests used:
[1] = target: Replicase polyprotein 1ab (Severe acute respiratory syndrome coronavirus 2, UniProt P0DTD1); test: (§1) Inhibition of SARS-CoV-2 RdRp using ATP substrate preincubated with compound for 30 mins followed by substrate addition and measured after 30 mins by Alphascreen microplate reader analysis
[2] = Kinetic solubility of the compound in pH 7.4 PBS incubated for 24 hrs by UPLC/MS analysis; assay type: physicochemical; settings: buffer, pH 7.4, 24 h
[3] = Metabolic stability in mouse liver microsomes assessed as half life preincubated with microsomes for 15 mins followed by NADPH addition and measured upto 60 mins by LC-MS/MS analysis; assay type: ADME, Microsome; settings: time < 75 min
How it was run: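 Compound at 4.6 µM final preincubated 15 min at 37 °C with mouse liver microsomes in 0.1 M Tris-HCl pH 7.4, then NADPH, G6P, G6PDH and MgCl2 added; sampled at 0, 5, 15, 30, 60 min into cold acetonitrile with internal standard. LC-MS/MS with positive ESI; percent remaining versus t = 0; half-life from one-phase decay non-linear regression.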

[4] = Metabolic stability in mouse plasma assessed as half life measured upto 120 mins by LC-MS/MS analysis; assay type: ADME, cell-free
How it was run: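 Compound at 2 µM final incubated at 37 °C for up to 2 h in mouse plasma with 5 % DMSO; sampled at 0, 5, 15, 30, 60, 120 min into cold acetonitrile with internal standard, centrifuged, supernatant diluted 1:1 with water and quantified by LC-MS/MS.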

HEK293 = test: Cytotoxicity against HEK293 cells assessed as inhibition of cell growth at 100 uM incubated for 24 to 48 hrs by MTT assay; assay type: toxicity, cell-based; settings: human, hek293, 100 µM, time 24-48 hrs
How it was run: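 HEK-293 cells grown in DMEM with 2 mM L-glutamine, 10 % heat-inactivated FBS, 1 % penicillin/streptomycin, 37 °C, 5 % CO2; seeded 10,000 cells/well, treated 24 h after seeding for 24 or 48 h, vehicle DMSO 0.5 % final. MTT 0.5 mg/ml for 2 h, formazan dissolved in ethanol, absorbance 570 nm (ref 650 nm); 8 serial dilutions in triplicate, three independent experiments, mean ± SD.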

[5] = target: Replicase polyprotein 1ab (Severe acute respiratory syndrome coronavirus 2) (UniProt P0DTD1); test: as §1; settings: time 60.0 min
SARS-CoV-2 = test: Antiviral activity against SARS-CoV-2 human/Czech Republic/951/2020 infected in African green monkey Vero cells pretreated […] followed by viral infection and measured after 48 hrs by viral titer reduction assay; assay type: functional, organism-based; settings: Severe acute respiratory syndrome coronavirus 2, human/Czech Republic/951/2020, Vero

| SMILES | Kinetic_solubility [2] | half-life [3] | half-life [4] | also measured |
| --- | --- | --- | --- | --- |
| CCCCC(c1ccc(O)c(O)c1)c1cc(=O)c2c(O)cccc2o1 (stereo not drawn) | – | – | – | IC50 [1]: > 100 µM |
| O=c1cc(Cc2ccc(O)c(O)c2)oc2cccc(O)c12 | 63 µM | > 2 h | > 1 h | – |
| O=c1c(O)c(-c2ccc(O)c(O)c2)oc2cc(O)cc(O)c12 [QUERCETIN] | – | 0.117 h | > 1 h | – |
| O=c1cc(/C=C/c2ccc(O)c(O)c2)oc2cccc(O)c12 | < 1 µM | – | – | – |
| O=c1c(OCCCO)c(-c2ccc(O)c(O)c2)oc2cc(O)cc(O)c12 | – | 1.5 h | 1 h | Activity (HEK293): Non-Toxic |
| O=C(Nc1ccc(O)c(O)c1)c1cc(=O)c2c(O)cccc2o1 | 65 µM | 1.38 h | 1 h | – |
| O=c1cc(-c2ccc(O)c(O)c2)oc2cc(O)cc(O)c12 [LUTEOLIN] | – | > 2 h | > 1 h | – |
| O=C(NCCNC(=S)Nc1ccc(O)c(O)c1)c1cc(=O)c2c(O)cccc2o1 | < 1 µM | – | – | – |
| CCCCOc1c(-c2ccc(O)c(O)c2)oc2cc(O)cc(O)c2c1=O | 156 µM | > 2 h | > 1 h | Activity (HEK293): Non-Toxic |
| CCCCc1c(-c2ccc(O)c(O)c2)oc2cc(O)cc(O)c2c1=O | < 1 µM | – | – | IC50 [1]: 6 µM |
| O=c1cc(CCc2ccc(O)c(O)c2)oc2cccc(O)c12 | 67 µM | > 2 h | > 1 h | – |
| CCCc1c(-c2ccc(O)c(O)c2)oc2cc(O)cc(O)c2c1=O | 13 µM | – | – | – |
| CC(c1ccc(O)c(O)c1)c1cc(=O)c2c(O)cccc2o1 (stereo not drawn) | 165 µM | > 2 h | > 1 h | Activity (HEK293): Non-Toxic |
| O=c1cc(C(CCCC(F)(F)F)c2ccc(O)c(O)c2)oc2cccc(O)c12 (stereo not drawn) | – | – | – | inhibition [5]: inactive |
| O=C(Oc1ccc(O)c(O)c1)c1cc(=O)c2c(O)cccc2o1 | < 1 µM | – | – | – |
| O=C(N[C@@H](Cc1ccc(O)cc1)C(=O)O)c1cc(-c2ccccc2)c(=O)n2c1sc1ccc(OC3CCCCC3)cc12 | – | – | – | EC50 (SARS-CoV-2): 0.65 µM |
| Cc1c(-c2ccc(O)c(O)c2)oc2cc(O)cc(O)c2c1=O | 32 µM | – | – | – |
| O=c1c(OCCO)c(-c2ccc(O)c(O)c2)oc2cc(O)cc(O)c12 | 167 µM | > 2 h | > 1 h | Activity (HEK293): Non-Toxic |
